These results are taken from ChEMBL document CHEMBL1133353, “Structural analogues of some highly active non-competitive AMPA antagonists” (Bioorg Med Chem Lett, 2000).

In test [1] the test system is Mus musculus. In words: Muscle relaxant activity of compound, administered intraperitoneally in mice was evaluated using inclined screen test. Format: functional. Particulars: ip. The gist of the method: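 Inclined screen test for muscle relaxation in mice, with compound given ip 30 min before testing; 10 mice per dose at 3–4 doses. ED50 was derived by the Litchfield–Wilcoxon method.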

In test [2] the test system is Mus musculus. In words: Anticonvulsant activity of compound, administered perorally in mice was evaluated using maximal electroshock seizure model. As to conditions: po. Format: functional. The method in brief:
(§1)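 Mice were dosed orally 60 min before maximal electroshock, using 10 mice per dose at 3–4 doses. ED50 was calculated by the Litchfield–Wilcoxon method.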

Test [3] deals with Mus musculus. In words: No behavioral change was observed after the peroral administration of compound in mice. Format: functional.
For test [4], the system named is Mus musculus. In words: No behavioral change was observed after the intraperitoneal administration of compound in mice. Format: functional.
Test [5] is filed under the species Gallus gallus. In words: Compound was examined in vitro for inhibition of AMPA (5 uM) evoked spreading depression in isolated retina prepared from young chicken. In kind it is functional. The gist of the method:
(§2)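 Each compound was first screened at 20 µM in 6 retina preparations. Below 40% inhibition was recorded as IC50 >20 µM, and 40–60% as ~20 µM. Above 60%, IC50 was determined from 3–5 concentrations with 6 retinas per concentration.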

In test [6] the test system is Mus musculus. In words: Increase of spontaneous motor activity, ataxy, stereotypia, licking, muscle rigidity was observed after the peroral administration of compound in mice. Format: functional.
Test [7] concerns Mus musculus. In words: Increase of spontaneous motor activity, ataxy, stereotypia, licking, muscle rigidity was observed after the intraperitoneal administration of compound in mice. In kind it is functional.
Test [8] concerns Mus musculus. In words: Anticonvulsant activity of compound, administered perorally in mice was evaluated using maximal electroshock seizure model; values ranges from (40.5-54.7). As to conditions: po. In kind it is functional. The gist of the method: as §1
On the technique in general: The maximal electroshock test induces tonic seizures with an electrical stimulus.

The subject of test [9] is Mus musculus. In words: Anticonvulsant activity of compound, administered perorally in mice was evaluated using maximal metrazole seizure model. In kind it is functional. As to conditions: po. The gist of the method: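 Oral dosing in mice 60 min before 130 mg/kg metrazole ip, with lethality as the endpoint; 10 mice per dose at 3–4 doses. ED50 was obtained by the Litchfield–Wilcoxon method.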

Test [10] relates to Mus musculus. In words: Loss of righting reflex was observed after the peroral administration of compound in mice. In kind it is functional.
The species named for test [11] is Rattus norvegicus. In words: (§3) Compound was tested for inhibition of whole cell current induced […]. Format: functional. The method in brief: (§4)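 Patch-clamp whole-cell currents evoked by 5 µM AMPA; inhibition reported as IC50 or as percent inhibition at 5 µM compound.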
For test [12], the species on record is Gallus gallus. In words: Compound was examined in vitro for inhibition of kainate (5 uM) evoked spreading depression in isolated retina prepared from young chicken. In kind it is functional. The gist of the method:
as §2

The test system of test [13] is Mus musculus. In words: Loss of righting reflex was observed after the intraperitoneal administration of compound in mice. In kind it is functional.
Test [14] concerns Mus musculus. In words: Decrease of spontaneous motor activity, ataxy, mild muscle relaxation was observed after the intraperitoneal administration of compound in mice. In kind it is functional.
In test [15] the test system is Mus musculus. In words: Decrease of spontaneous motor activity, ataxy, mild muscle relaxation was observed after the peroral administration of compound in mice. In kind it is functional.
For test [16], the system named is Mus musculus. In words: Adynamia was observed after the peroral administration of compound in mice. In kind it is functional.
In test [17] the test system is Mus musculus. In words: Adynamia was observed after the intraperitoneal administration of compound in mice. Format: functional.
The species named for test [18] is Rattus norvegicus. The description is as §3. Format: functional, cell-based. The gist of the method: as §4

A word on the ED50: it is the midpoint of the dose-response relation. Higher therefore signals weaker potency. The IC50 is the concentration needed to halve the response being measured. Read a high IC50 as weaker potency. For `CCCCC(=O)N1CC(C)c2cc3c(cc2C(c2ccc(N)cc2)=N1)OCO3` (stereo not drawn), the results for the ED50 in [1] and in test [2] were greater than 200 mg/kg and greater than 100 mg/kg, respectively. Also, the results for the Dose in test [3] and in test [4] were 200 mg/kg and 100 mg/kg, respectively. The compound further had an IC50 in [5] greater than 20 µM.

With `CC1CNN=C(c2ccc(N)cc2)c2cc3c(cc21)OCO3` (stereo not drawn), the Dose came out at 200 mg/kg in test [6] and 100 mg/kg in test [7]. Further, the ED50 worked out at 100 mg/kg in test [1] and 47.1 mg/kg in test [8].

A word on the Inhibition: it is the percentage by which the read-out fell short of the control. A higher Inhibition goes with strong suppression. As to `CNC(=O)N1CC(C)c2cc3c(cc2C(c2ccc(N)cc2)=N1)OCO3` (stereo not drawn), the ED50 in test [9] was determined as 67.6 mg/kg; in test [1], 55.9 mg/kg; in [2], 48.8 mg/kg. In addition, the Dose was found to be 200 mg/kg in [10] and 100 mg/kg in [13]. The Inhibition in test [11] was 52.7%. Besides, the figures for the IC50 in test [12] and in [5] were 20 µM and 15.6 µM, respectively.

In the case of `CC1CN(C(=O)C2CC2)N=C(c2ccc(N)cc2)c2cc3c(cc21)OCO3` (stereo not drawn), the ED50 is greater than 200 mg/kg in test [1] and greater than 100 mg/kg in test [2]. The Dose in test [3] was found to be 200 mg/kg; in [4] it was 100 mg/kg. Besides, in [5], the IC50 was greater than 20 µM.

On to `CC1CN(c2ccccn2)N=C(c2ccc(N)cc2)c2cc3c(cc21)OCO3` (stereo not drawn), for which the Dose in test [14] came to 100 mg/kg; in [15], 200 mg/kg. The ED50 is greater than 200 mg/kg in test [1] and greater than 100 mg/kg in [2]. Moreover, the IC50 in [5] is greater than 20 µM.

For the compound `CC(=O)N1CC(C)c2cc3c(cc2C(c2ccc(N)cc2)=N1)OCO3` (stereo not drawn), the results for the median effective dose (ED50) in [9], in test [1] and in test [2] were 135 mg/kg, 95.3 mg/kg and 69.3 mg/kg, respectively. This compound also returned an Inhibition in test [11] of 54%. In addition, the IC50 in test [12] was 3.4 µM; in test [5] it was 20 µM. The figures for the Dose in test [16] and in [17] were 200 mg/kg and 100 mg/kg, respectively.

In the case of `CC1=NN=C(c2ccc(N)cc2)c2cc3c(cc2C1)OCO3` [GYKI-52466], the results for the ED50 in [9] and in [2] were 120 mg/kg and 37.4 mg/kg, respectively. Moreover, the Dose was 200 mg/kg in [10] and 100 mg/kg in test [13]. Moreover, the IC50 in test [18] came out at 9.9 µM; in test [12], 9.5 µM; in test [5], 6.3 µM.

Take `CC(=O)N1N=C(c2ccc(N)cc2)c2cc3c(cc2C[C@H]1C)OCO3` [TALAMPANEL]: the figures for the Dose in [10] and in test [13] were 200 mg/kg and 100 mg/kg, respectively. Besides, the IC50 came out at 2.5 µM in test [18], 2.6 µM in [12] and 1.7 µM in test [5]. In test [2], the ED50 was 8.6 mg/kg.
